Measured values as given in ChEMBL document CHEMBL3751694, “1-Piperazinylphthalazines as potential VEGFR-2 inhibitors and anticancer agents: Synthesis and in vitro biological evaluation” (Eur J Med Chem, 2016).

Columns and labels:
Type in all cases: functional
T47D = assay: Growth inhibition of human T47D cells at 10 uM after 48 hrs by SRB method; conditions: read-out: GI
Outline: (§1)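 NCI 56-line screen, single-dose primary assay at 10^-5 M. Cells grown in RPMI 1640 with 5% FBS and 2 mM L-glutamine, plated at 5000–40,000 cells/well and held 24 h at 37 °C, 5% CO2 before drug addition. Compound was given from DMSO stock, exposure 48 h, then TCA fixation and SRB staining with absorbance at 515 nm. % growth is taken relative to time-zero and untreated controls.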

NCI-H522 = assay: Growth inhibition of human NCI-H522 cells at 10 uM after 48 hrs by SRB method; conditions: NCI-H522, 48 h, read-out: GI
Outline: (§2)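 NCI 56-line primary screen at a single 10^-5 M concentration. Cells grown in RPMI 1640 with 5% FBS and 2 mM L-glutamine, plated at 5000–40,000 cells/well, then preincubated for 24 h. Exposure was 48 h at 37 °C and 5% CO2. Adherent cells were fixed with cold TCA at 10% final, suspension cells at 16%. Staining used 0.4% SRB, read at 515 nm. Results are % growth inhibition relative to control.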

MDA-MB-468 = assay: Growth inhibition of human MDA-MB-468 cells at 10 uM after 48 hrs by SRB method; conditions: MDA-MB-468, 48 h, read-out: GI; outline: as §2
NCI/ADR-RES = assay: Growth inhibition of human NCI/ADR-RES cells at 10 uM after 48 hrs by SRB method; conditions: read-out: GI; outline: as §2
[1] = Growth inhibition of human […] cells at 10 uM after 48 hrs by SRB method; conditions: read-out: GI; outline: as §2
[2] = Growth inhibition of human PC3 cells at 10 uM after 48 hrs by SRB method; conditions: PC-3, 48 h, read-out: GI; outline: as §2
[3] = Growth inhibition of human MOLT4 cells at 10 uM after 48 hrs by SRB method; conditions: MOLT-4, 48 h, read-out: GI; outline: as §2
SK-MEL-5 = assay: Growth inhibition of human SK-MEL-5 cells at 10 uM after 48 hrs by SRB method; conditions: SK-MEL-5, 48 h, read-out: GI; outline: as §2
[4] = Growth inhibition of human HL-60(TB) cells at 10 uM after 48 hrs by SRB method; conditions: HL-60, 48 h, read-out: GI
Outline: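 NCI single-dose primary screen at 10^-5 M, 48 h exposure. Cells grown in RPMI 1640 with 5% FBS and 2 mM L-glutamine. Suspension cells fixed in situ with TCA (final 16%), stained with SRB, absorbance read at 515 nm. Percent growth inhibition calculated against time-zero and untreated control plates.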

[5] = Growth inhibition of human UACC62 cells at 10 uM after 48 hrs by SRB method; conditions: UACC-62, 48 h, read-out: GI; outline: as §1
[6] = Growth inhibition of human HOP92 cells at 10 uM after 48 hrs by SRB method; conditions: HOP-92, 48 h, read-out: GI; outline: as §2
SR = assay: Growth inhibition of human SR cells at 10 uM after 48 hrs by SRB method; conditions: read-out: GI; outline: as §2
K562 = assay: Growth inhibition of human K562 cells at 10 uM after 48 hrs by SRB method; conditions: K562, 48 h, read-out: GI; outline: as §2
CCRF-CEM = assay: Growth inhibition of human CCRF-CEM cells at 10 uM after 48 hrs by SRB method; conditions: read-out: GI; outline: as §2
[7] = Growth inhibition of human UO31 cells at 10 uM after 48 hrs by SRB method; conditions: UO-31, 48 h, read-out: GI; outline: as §1
[8] = Growth inhibition of human OVCAR3 cells at 10 uM after 48 hrs by SRB method; conditions: OVCAR-3, 48 h, read-out: GI; outline: as §2
A498 = assay: Growth inhibition of human A498 cells at 10 uM after 48 hrs by SRB method; conditions: A498, 48 h, read-out: GI; outline: as §2
[9] = Growth inhibition of human TK10 cells at 10 uM after 48 hrs by SRB method; conditions: TK-10, 48 h, read-out: GI; outline: as §1
[10] = Growth inhibition of human COLO205 cells at 10 uM after 48 hrs by SRB method; conditions: COLO 205, 48 h, read-out: GI; outline: as §2
[11] = Growth inhibition of human HCT116 cells at 10 uM after 48 hrs by SRB method; conditions: HCT-116, 48 h, read-out: GI; outline: as §2
NCI-H226 = assay: Growth inhibition of human NCI-H226 cells at 10 uM after 48 hrs by SRB method; conditions: NCI-H226, 48 h, read-out: GI; outline: as §2
MDA-MB-231 = assay: Growth inhibition of human MDA-MB-231 cells at 10 uM after 48 hrs by SRB method; conditions: MDA-MB-231, 48 h, read-out: GI; outline: as §2
[12] = Growth inhibition of human Caki1 cells at 10 uM after 48 hrs by SRB method; conditions: CAKI-1, 48 h, read-out: GI; outline: as §2
A549 = assay: Growth inhibition of human A549 cells at 10 uM after 48 hrs by SRB method; conditions: A549, 48 h, read-out: GI; outline: as §2
MCF7 = assay: Growth inhibition of human MCF7 cells at 10 uM after 48 hrs by SRB method; conditions: MCF7, 48 h, read-out: GI; outline: as §2

For COc1ccc(NC(=O)CN2CCN(c3nnc(-c4ccccc4)c4ccccc34)CC2)cc1, the inhibition of growth at 10 µM (T47D) was 55%, the inhibition of growth at 10 µM (NCI-H522) was 30% and the inhibition of growth at 10 µM (MDA-MB-468) was 37%.

With O=C(CN1CCN(c2nnc(-c3ccccc3)c3ccccc23)CC1)Nc1nccs1 the inhibition of growth at 10 µM (T47D) was 64%, the inhibition of growth at 10 µM (NCI-H522) was 41% and the inhibition of growth at 10 µM (NCI/ADR-RES) was 32%. It also gave an inhibition of growth at 10 µM [1] of 51%, an inhibition of growth at 10 µM [2] of 38% and an inhibition of growth at 10 µM [3] of 39%. The inhibition of growth at 10 µM (SK-MEL-5) was 36%, the inhibition of growth at 10 µM [4] was 38% and the inhibition of growth at 10 µM (MDA-MB-468) was 59%. For the same compound, the inhibition of growth at 10 µM [5] was 37%, the inhibition of growth at 10 µM [6] was 35% and the inhibition of growth at 10 µM (SR) was 31%. The inhibition of growth at 10 µM (K562) was 36%, the inhibition of growth at 10 µM (CCRF-CEM) was 30% and the inhibition of growth at 10 µM [7] was 40%. The inhibition of growth at 10 µM [8] was 38%.

COc1ccc(-c2csc(NC(=O)CN3CCN(c4nnc(-c5ccccc5)c5ccccc45)CC3)n2)cc1 gave an inhibition of growth at 10 µM (A498) of 43%, an inhibition of growth at 10 µM (T47D) of 82% and an inhibition of growth at 10 µM [9] of 32%. It also gave an inhibition of growth at 10 µM (NCI-H522) of 34%, an inhibition of growth at 10 µM [1] of 50% and an inhibition of growth at 10 µM [2] of 47%. For the same compound, the inhibition of growth at 10 µM [3] was 62%, the inhibition of growth at 10 µM (SK-MEL-5) was 46% and the inhibition of growth at 10 µM [10] was 40%. It also gave an inhibition of growth at 10 µM [4] of 40%, an inhibition of growth at 10 µM (MDA-MB-468) of 58% and an inhibition of growth at 10 µM [11] of 32%. It also gave an inhibition of growth at 10 µM (NCI-H226) of 36%, an inhibition of growth at 10 µM (MDA-MB-231) of 42% and an inhibition of growth at 10 µM [12] of 33%. It also gave an inhibition of growth at 10 µM (SR) of 44%, an inhibition of growth at 10 µM (K562) of 48% and an inhibition of growth at 10 µM (CCRF-CEM) of 34%. The inhibition of growth at 10 µM [7] was 48% and the inhibition of growth at 10 µM (A549) was 34%.

O=C(CN1CCN(c2nnc(-c3ccccc3)c3ccccc23)CC1)Nc1cccc(C(F)(F)F)c1 gave an inhibition of growth at 10 µM (A498) of 32%, an inhibition of growth at 10 µM (T47D) of 59% and an inhibition of growth at 10 µM (NCI-H522) of 53%. For the same compound, the inhibition of growth at 10 µM (MCF7) was 41%, the inhibition of growth at 10 µM [1] was 46% and the inhibition of growth at 10 µM [2] was 40%. The inhibition of growth at 10 µM [3] was 52%, the inhibition of growth at 10 µM (SK-MEL-5) was 41% and the inhibition of growth at 10 µM (MDA-MB-468) was 60%. For the same compound, the inhibition of growth at 10 µM [5] was 41%, the inhibition of growth at 10 µM (SR) was 55% and the inhibition of growth at 10 µM (K562) was 38%. It also gave an inhibition of growth at 10 µM (CCRF-CEM) of 31% and an inhibition of growth at 10 µM (A549) of 34%.

With O=C(CN1CCN(c2nnc(-c3ccccc3)c3ccccc23)CC1)c1ccc(Cl)cc1 the inhibition of growth at 10 µM (T47D) was 41%, the inhibition of growth at 10 µM (NCI-H522) was 57% and the inhibition of growth at 10 µM [3] was 30%. The inhibition of growth at 10 µM (MDA-MB-468) was 38% and the inhibition of growth at 10 µM (K562) was 33%.
